T cruzi inh: T. cruzi replication inhibition; T. cruzi beta-gal in NIH3T3, luminescence, 90 h; inhibition, % (concentration not given with the values); 300,000 compounds, 1.4% hits;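 active = mean inhibition across valid replicates above about 55%, limit read from the data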;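 also: signal also drops with host cell toxicity which is not excluded here; higher percent means less beta-gal luminescence so fewer parasites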
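Assay system: NIH/3T3 fibroblasts plus reporter T. cruzi. Amount: NIH/3T3 cells, 5,000 per well. Buffer or medium: DMEM, 2% fetal bovine serum. Doses: compound pinned at 50 nL/well, DMSO. Schedule: ≥90 h infection period, 3 h prior cell attachment. Signal: luminescent β-galactosidase signal after 60 min lysis. Read-out: parasite load inhibition, %.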
NR3A LBD binder: modulators (binders) of human NR3A ligand-binding domain; NR3A LBD differential scanning fluorimetry, Tm shift; 0% = protein alone, 100% = glycine-bound protein; Tm shift relative to glycine control, % at 25 µM; 340,000 compounds, 2.5% hits;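 active = melting temperature shift of at least 10% of the positive control shift, at one fixed dose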
Beta cell apopt: beta cell apoptosis inhibition; INS-1E cytokine-induced death, ATP luminescence, 48 h; percent of positive-control rescue, neutral wells zero; protection from apoptosis, % (test concentration not listed); 300,000 compounds, 0.8% hits;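 active = Every replicate reaches about 75%, or at least half do and their mean reaches it too, limit read from the data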;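 also: higher means more ATP so stronger rescue from cytokine killing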
PREPL inhibitor: inhibits the human prolyl oligopeptidase-like enzyme; Q4J6C6; recombinant PREPL, fluorescence polarization activity-based probe; inhibition, % at 5.96 µM; 320,000 compounds, 0.68% hits; in the data active = inhibition above about 43%
Target sequence (Q4J6C6 whole entry, looked up): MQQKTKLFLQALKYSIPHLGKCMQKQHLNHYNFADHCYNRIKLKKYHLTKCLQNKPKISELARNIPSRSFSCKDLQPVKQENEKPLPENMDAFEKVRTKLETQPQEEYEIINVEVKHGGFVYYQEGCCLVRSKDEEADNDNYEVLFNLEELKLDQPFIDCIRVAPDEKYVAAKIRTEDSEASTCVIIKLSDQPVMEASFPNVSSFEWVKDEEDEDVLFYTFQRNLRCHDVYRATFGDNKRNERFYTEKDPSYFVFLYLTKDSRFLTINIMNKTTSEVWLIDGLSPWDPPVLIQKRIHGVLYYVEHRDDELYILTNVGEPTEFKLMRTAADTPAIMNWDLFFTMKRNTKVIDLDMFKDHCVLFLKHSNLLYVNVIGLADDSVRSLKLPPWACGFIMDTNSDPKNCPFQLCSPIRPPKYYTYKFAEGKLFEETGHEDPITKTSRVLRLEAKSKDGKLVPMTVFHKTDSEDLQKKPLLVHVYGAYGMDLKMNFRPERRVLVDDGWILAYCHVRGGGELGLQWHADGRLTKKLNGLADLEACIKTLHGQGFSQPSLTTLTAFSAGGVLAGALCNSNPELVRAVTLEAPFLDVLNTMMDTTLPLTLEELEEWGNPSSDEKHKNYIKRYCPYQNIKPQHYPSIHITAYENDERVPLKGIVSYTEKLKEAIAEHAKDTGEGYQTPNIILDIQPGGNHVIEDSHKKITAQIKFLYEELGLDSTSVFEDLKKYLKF
CSC inhib: cancer stem cell inhibition; inhibition, % at 7.5 µM; cancer stem cell-like cells viability, luminescence; 300,000 compounds, 1.1% hits; in the data active = inhibition above about 75%; tested in HMLE shEcad cells
CHOP inh: inhibitors of CHOP induction in ER stress response; CHO-K1 CHOP-promoter luciferase, tunicamycin-induced, 15-18 h; inhibition, % at 10 µM; 220,000 compounds, 3.8% hits;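 active = compounds that reduced the stress-induced luciferase reporter signal by more than about 70% of percent inhibition, limit read from the data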
Of the large screens only hits and unclear results are named; the others gave an inactive call; ! = not active in a repeat. Sampled rows, rich in hits. Any-hit rate of the full collection: about 6.7%.

COc1ccc(C(=O)Nc2ccc(NC(=O)c3cccs3)c(OC)c2)cc1Cl	NR3A LBD binder 33 (no result: T cruzi inh)
Fc1cccc(Nc2ncnc3[nH]ncc23)c1	none
O=C(Nc1ccc(NC(=O)C2CCCCC2)cn1)c1ccco1	NR3A LBD binder 16 (no result: CSC inhib)
CC(C1CC1)N(Cc1ccccc1)C(=S)Nc1cccc(C(F)(F)F)c1 (configuration not stated)	CHOP inh 75
COc1ccc(C(=O)Nc2ccc(Cl)cn2)cc1S(=O)(=O)N1CCCC1	none (no result: T cruzi inh, CHOP inh)
O=C(Cc1c(F)cccc1Cl)NCC(=O)OCc1ccccc1	none (no result: CHOP inh)
COc1cc(/C=N/NC(=O)Nc2cccc3nsnc23)cc(OC)c1OC	CHOP inh 84.1 (no result: Beta cell apopt, PREPL inhibitor, CSC inhib)
Cc1ccc(S(=O)(=O)N(C)C)cc1NC(=O)C(C)OC(=O)c1ccc2c(=O)n3c(nc2c1)CCC3 (configuration not stated)	none (no result: T cruzi inh, Beta cell apopt, PREPL inhibitor, CSC inhib, CHOP inh)
Cc1cccnc1Nc1nc(-c2ccccn2)cs1	Beta cell apopt 101, CSC inhib 101
Cc1ccc(S(=O)(=O)N(C)C)cc1NC(=S)NC(=O)C12CC3CC(CC(C3)C1)C2	CSC inhib 76.6 (no result: Beta cell apopt)
O=C(NC(=C(Cl)Cl)S(=O)(=O)c1ccc(Cl)cc1)c1ccccc1	none
COc1ccc2cc(C(=O)Nc3ccc(O)cc3)sc(=O)c2c1OC	NR3A LBD binder 30.7
C[C@]12c3[nH]c4cc(-c5ccco5)ccc4c3CCN1C(=O)[C@@H](CC(=O)NCc1ccco1)C[C@@H]2C(=O)N1CCOCC1	none (no result: T cruzi inh, Beta cell apopt, PREPL inhibitor, CSC inhib, CHOP inh)
Cc1cccc(NC(=O)c2cc(NC(=O)c3ccccc3)ccc2N2CCCCC2)c1	none (no result: CSC inhib)
CN1CCc2cccc3c2[C@H]1Cc1ccc(O)c(O)c1-3	NR3A LBD binder 12!
CCCOc1ccc(C(=O)N/N=C/c2c[nH]c3ccc(Br)cc23)cc1	NR3A LBD binder 37 (no result: CHOP inh)
O=C1CCCN1CCC(=O)N1CCCC(N2CCN(c3ccccc3F)CC2)C1 (configuration not stated)	none (no result: CHOP inh)
Cc1ccc(N2C(=O)c3ccccc3C2=O)cc1Cl	NR3A LBD binder 12
CC(=O)N1CCOc2ccc(S(=O)(=O)N3CCC(C(=O)NCc4ccc(C)cc4)CC3)cc21	none (no result: CHOP inh)
Cc1ccccc1/C=C1\SC(=S)N(/N=C/c2cc([N+](=O)[O-])ccc2O)C1=O	none
COC(=O)[C@H](CCSC)NC(=O)Nc1cccc(Br)c1	NR3A LBD binder 16.9
O=c1[nH]c(C2C3CC4CC(C3)CC2C4)nc2ccccc12 (configuration not stated)	CHOP inh 73
Clc1ccccc1Nc1nnc(-c2ccncc2)s1	Beta cell apopt 75.4
O=c1[nH]c2ccccc2nc1-c1c[nH]c2ccccc12	NR3A LBD binder 39 (no result: CHOP inh)
CC(C)[C@H](NC(N)=O)C(=O)Nc1ccc(F)c(Cl)c1	none
CS(=O)(=O)c1ccc2nc(NC(=O)c3cc4ccccc4o3)sc2c1	NR3A LBD binder 26.4
CC(C)(C)c1ccc(OCC(=O)N/N=C/c2cc(Br)ccc2OC(=O)c2ccco2)cc1	NR3A LBD binder 23, CSC inhib 101
Cc1cc(SC#N)cc(C)c1NC(=O)CCl	none
CCOc1cc(C)c(C(C)C)cc1S(=O)(=O)n1ccc(C)n1	CHOP inh 77
CC1(c2ccccc2)NC(=O)N(CC(=O)Nc2ccc(S(=O)(=O)NC3=NCCCCC3)cc2)C1=O (configuration not stated)	none (no result: T cruzi inh, Beta cell apopt, PREPL inhibitor, CSC inhib, CHOP inh)
CC(C)(C)OC(=O)[C@H](Cc1ccccc1)NC(=O)c1[nH]cnc1C(=O)Nc1cccc(Cl)c1	CSC inhib 97
COc1ccc(NC(=O)Nc2nnc(-c3cccs3)s2)cc1	NR3A LBD binder 16.3, CHOP inh 87.7
Cc1nnc(NC(=O)c2ccccc2Oc2ccccc2)s1	none (no result: CSC inhib)
O=C(NCC12CC3CC(CC(C3)C1)C2)c1cc2n(n1)C(C(F)(F)F)CC(c1ccco1)N2 (configuration not stated)	CHOP inh 102
COc1cc(SC)ccc1C(=O)N1CCN(S(=O)(=O)/C=C/c2ccccc2)CC1	none (no result: T cruzi inh, Beta cell apopt, CSC inhib, CHOP inh)
NC(=S)N/N=C1/CCSc2ccc3ccccc3c21	CHOP inh 75
O=C(C[C@@H]1C/C=C\C[C@@H](Cc2ccc(F)cc2)C(=O)OCCNC1=O)N[C@H](CO)Cc1ccccc1	none (no result: T cruzi inh, CHOP inh)
Cc1nc2ccccc2c(=O)n1/N=C/c1ccc(O)cc1O	none
CC1(C)CC(NC(=O)C(Cl)(Cl)Cl)CC(C)(C)N1	none
CCc1ccccc1N(CC(=O)NC(C)c1ccccc1)S(C)(=O)=O (configuration not stated)	none (no result: CHOP inh)
COc1cc(/C=N\NC(=O)OC(C)(C)C)ccc1OC(=O)c1ccco1	none (no result: Beta cell apopt)
Cn1c(=O)c2ncn(CC(=O)Nc3ccc(N4CCOCC4)cc3)c2n(C)c1=O	none
O=C(NNC(=O)c1cccs1)c1ccc(Br)cc1	none (no result: CHOP inh)
CC(=O)c1ccc(OCCCC(=O)Nc2ccc(S(=O)(=O)N3CCOCC3)cc2)cc1	NR3A LBD binder 22 (no result: CSC inhib, CHOP inh)
CN(C)S(=O)(=O)c1ccc(NC(=O)COc2cccc3c2OC(C)(C)C3)cc1	none (no result: T cruzi inh, Beta cell apopt, PREPL inhibitor, CSC inhib, CHOP inh)
O=C(NCc1cccnc1)Nc1ccc2c(c1)OCO2	none
Cc1ccc(/C=N\NC(=O)c2cc(OCC(F)(F)F)ccc2OCC(F)(F)F)cc1	NR3A LBD binder 14 (no result: CSC inhib)
CCOC(=O)c1cc2c(ccn2C)n1CC(=O)N1CCN(c2ccccc2)CC1	none
CC(=O)c1sc(NC(=O)CCCOc2ccc(Cl)cc2)nc1C	none (no result: T cruzi inh)
CCOC(=O)C1CCN(CC(=O)Nc2cc(S(=O)(=O)N3CCCCC3)ccc2Cl)CC1	none (no result: T cruzi inh, Beta cell apopt, PREPL inhibitor, CSC inhib, CHOP inh)
CC1=Nc2ccccc2/C1=C/c1c(N)n2c(S(=O)(=O)CC(C)C)nsc2nc1=O	NR3A LBD binder 16 (no result: Beta cell apopt, PREPL inhibitor, CSC inhib)
O=C(CCCN1C(=O)/C(=C/c2cccs2)SC1=S)Nc1cccc(O)c1	NR3A LBD binder 14 (no result: CHOP inh)
CCCCCn1c(=O)[nH]c2cc(C(=O)NCc3ccc4c(c3)OCO4)ccc2c1=O	none (no result: CSC inhib)
NC(=O)c1ccccc1NC(=O)Nc1ccc(F)c(Cl)c1	NR3A LBD binder 33
O=C(O)c1ccc(NS(=O)(=O)c2ccc(Cl)c(C(=O)Nc3ccccc3)c2)cc1	none (no result: CHOP inh)
CCOc1ccc(N=C2NC(=O)S/C2=C\c2ccc(Cl)cc2)cc1	none
O=C1C=C(Nc2ccc(F)cc2)c2ccccc2C1=O	Beta cell apopt 106, CSC inhib 112 (no result: T cruzi inh, CHOP inh)
Cc1ccccc1N=Nc1c(N)n[nH]c1N	none (no result: PREPL inhibitor, CHOP inh)
Clc1ccccc1OCc1nc(-c2ccccn2)no1	NR3A LBD binder 11
Cc1csc2ncnc(N3CCN(C(=S)Nc4ccc(F)cc4F)CC3)c12	none
